The text below walks through data of ChEMBL document CHEMBL1121681, “Synthesis and antiviral activity of certain 9-beta-D-ribofuranosylpurine-6-carboxamides” (1981).

Assay [1] deals with Vero. In words: In vitro antiviral activity against V V virus in (vero) V cells of african green monkey kidney / 1000 toxic level. It counts as functional, Chlorocebus sabaeus.
Assay [2] relates to Vero. Description: In vitro antiviral activity against COXB1 virus in (vero) V cells of african green monkey kidney / 1000 toxic level. The format is functional, Chlorocebus sabaeus.
The subject of assay [3] is Laryngeal epithelioma cell line. Description: In vitro antiviral activity against VSV virus in human laryngeal epithelioma cell line / 320 toxic level. The format is functional.
Assay [4] relates to Vero. Description: In vitro antiviral activity against VSV virus in (vero) V cells of african green monkey kidney / 1000 toxic level. The format is functional, Chlorocebus sabaeus.
In assay [5] the test system is Laryngeal epithelioma cell line. Description: In vitro antiviral activity against HSV-1 virus in human laryngeal epithelioma cell line / 320 toxic level. It counts as functional.
The test system is the same in assay [6]. In words: In vitro antiviral activity against V V virus human laryngeal epithelioma cell line / 320 toxic level. The format is functional.
Assay [7] has the same test system. Description: In vitro antiviral activity against COXB1 virus in human laryngeal epithelioma cell line / 320 toxic level. It counts as functional.
The test system of assay [8] is Vero. Description: In vitro antiviral activity against HSV-1 virus in (vero) V cells of african green monkey kidney / 1000 toxic level. It counts as functional, Chlorocebus sabaeus.
The test system of assay [9] is Vero. Description: In vitro antiviral activity against Para 3 virus in (vero) V cells of african green monkey kidney / 1000 toxic level. The format is functional, Chlorocebus sabaeus.
Assay [10] deals with Laryngeal epithelioma cell line. Description: In vitro antiviral activity against Para 3 virus in human laryngeal epithelioma cell line / 320 toxic level. It counts as functional.
For assay [11], the system named is Vero. In words: In vitro antiviral activity against Para 3 virus in (vero) V cells of african green monkey kidney. It counts as functional, Chlorocebus sabaeus.
The test system of assay [12] is Vero. In words: In vitro antiviral activity against HSV-1 virus in (vero) V cells of african green monkey kidney. The format is functional, Chlorocebus sabaeus.
Assay [13] deals with Rift Valley fever virus. In words: Percent increase in survival rate of Rift Valley fever virus infected mice on day 21, by administering 100 (mg/kg)/day of compound. It counts as functional.
The subject of assay [14] is Vero. In words: In vitro antiviral activity against COXB1 virus in (vero) V cells. The format is functional, Chlorocebus sabaeus.
Assay [15] relates to Laryngeal epithelioma cell line. In words: In vitro antiviral activity against V V virus in human laryngeal epithelioma cell line. The format is functional.
Assay [16] shares this test system. Description: In vitro antiviral activity against VSV virus in human laryngeal epithelioma cell line. It counts as functional.
Assay [17] shares this test system. Description: In vitro antiviral activity against HSV-1 virus in human laryngeal epithelioma cell line. It counts as functional.
Assay [18] has the same test system. In words: In vitro antiviral activity against COXB1 virus in human laryngeal epithelioma cell line. It counts as functional.
The subject of assay [19] is Vero. In words: In vitro antiviral activity against VSV virus in (vero) V cells. The format is functional, Chlorocebus sabaeus.
For assay [20], the system named is Vero. Description: In vitro antiviral activity against V V virus in (vero) V cells of african green monkey kidney. The format is functional, Chlorocebus sabaeus.
For assay [21], the system named is Laryngeal epithelioma cell line. In words: In vitro antiviral activity against Para 3 virus in human laryngeal epithelioma cell line. It counts as functional.
For assay [22] the test system is unchanged. Description: In vitro antiviral activity against HSV-1 virus in human laryngeal epithelioma cell line / 1000 toxic level. The format is functional.
Assay [23] has the same test system. Description: In vitro antiviral activity against VSV virus in human laryngeal epithelioma cell line / 1000 toxic level. The format is functional.
Assay [24] has the same test system. In words: In vitro antiviral activity against Para 3 virus in human laryngeal epithelioma cell line / 1000 toxic level. It counts as functional.
For assay [25] the test system is unchanged. Description: In vitro antiviral activity against COXB1 virus in human laryngeal epithelioma cell line / 1000 toxic level. The format is functional.
Assay [26] has as its system Vero. Description: In vitro antiviral activity against COXB1 virus in (vero) V cells of african green monkey kidney. It counts as functional, Chlorocebus sabaeus.
Assay [27] relates to Laryngeal epithelioma cell line. In words: In vitro antiviral activity against V V virus human laryngeal epithelioma cell line / 1000 toxic level. It counts as functional.
The subject of assay [28] is Vero. Description: In vitro antiviral activity against VSV virus in (vero) V cells of african green monkey kidney. It counts as functional, Chlorocebus sabaeus.
Assay [29] relates to Vero. In words: In vitro antiviral activity against HSV-1 virus in (vero) V cells of african green monkey kidney / 320 toxic level. The format is functional, Chlorocebus sabaeus.
Assay [30] deals with Laryngeal epithelioma cell line. Description: In vitro antiviral activity against VSV virus in human laryngeal epithelioma cell line / 100 toxic level. The format is functional.
For assay [31] the test system is unchanged. In words: In vitro antiviral activity against Para 3 virus in human laryngeal epithelioma cell line / 100 toxic level. It counts as functional.
The test system is the same in assay [32]. Description: In vitro antiviral activity against HSV-1 virus in human laryngeal epithelioma cell line / 100 toxic level. The format is functional.
The test system of assay [33] is Vero. Description: In vitro antiviral activity against VSV virus in (vero) V cells of african green monkey kidney / 320 toxic level. The format is functional, Chlorocebus sabaeus.
In assay [34] the test system is Laryngeal epithelioma cell line. Description: In vitro antiviral activity against Cox B1 virus in human laryngeal epithelioma cell line / 100 toxic level. The format is functional.
The test system of assay [35] is Vero. Description: In vitro antiviral activity against Cox B1 virus in (vero) V cells of african green monkey kidney / 320 toxic level. The format is functional, Chlorocebus sabaeus.
Assay [36] deals with Laryngeal epithelioma cell line. In words: In vitro antiviral activity against Vaccinia virus human laryngeal epithelioma cell line / 100 toxic level. The format is functional.
The subject of assay [37] is Vero. Description: In vitro antiviral activity against Vaccinia virus in (vero) V cells of african green monkey kidney / 320 toxic level. The format is functional, Chlorocebus sabaeus.
The test system of assay [38] is Laryngeal epithelioma cell line. In words: In vitro antiviral activity against vaccinia virus human laryngeal epithelioma cell line / 320 toxic level. The format is functional.
The subject of assay [39] is Vero. In words: In vitro antiviral activity against vaccinia virus in (vero) V cells of african green monkey kidney / 320 toxic level. The format is functional, Chlorocebus sabaeus.
Assay [40] has as its system Laryngeal epithelioma cell line. In words: In vitro antiviral activity against Cox B1 virus in human laryngeal epithelioma cell line / 320 toxic level. The format is functional.
The test system of assay [41] is Vero. In words: In vitro antiviral activity against Para 3 virus in (vero) V cells of african green monkey kidney / 320 toxic level. It counts as functional, Chlorocebus sabaeus.
Assay [42] relates to Rift Valley fever virus. Description: Inhibition of growth of Rift Valley fever virus in vero cells by administering 250 ug/mL of compound. It counts as functional, Chlorocebus sabaeus.
The test system of assay [43] is Rift Valley fever virus. Description: Percent increase in survival rate of Rift Valley fever virus infected mice on day 21, by administering 50 (mg/kg)/day of compound. It counts as functional.
Assay [44] relates to Vero. In words: Inhibition of growth of Rift Valley fever virus in vero cells by administering 500 ug/mL of compound. It counts as functional, Chlorocebus sabaeus.
Assay [45] relates to Vero. In words: Inhibition of growth of Pichinde virus in vero cells by administering 250 ug/mL of compound. The format is functional, Chlorocebus sabaeus. In short, it runs like this: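 Pichinde virus was adsorbed to Vero monolayers in 24-well cultures for 1 h at 37 °C. Cells were overlaid with agar containing compound dilutions and incubated at 37 °C with CO2. Plaques were counted after crystal violet staining to give inhibition of viral growth.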

Structures are written as SMILES.

Consider `N#Cc1ncnc2c1ncn2C1O[C@H](CO)[C@@H](O)[C@H]1O` (stereo partly drawn), for which the Virus rating with Vero [1] came to 1; in the assay on Vero [2], 0; in assay [3] it was 0.8; with Vero [4], 0; in assay [5], 0.8; in [6] it was 1. The Virus rating in assay [7] is on record as 1; in the assay on Vero [8], 0.4; in the assay with Vero [9], 0; in assay [10], 1.2.
Take `OC[C@H]1OC(n2cnc3c(I)ncnc32)[C@H](O)[C@@H]1O` (stereo partly drawn): the Virus rating in the assay on Vero [1] is on record as 1.2; with Vero [2], 0.1; in [3], 0.9; in the assay on Vero [4] it was 0; in assay [5] it was 1.6; in [6], 0.8. Further, the Virus rating was 1 in assay [7], 1 with Vero [8], 0.7 in the assay on Vero [9] and 0.6 in assay [10].
`NC(=O)c1ncn([C@@H]2O[C@H](CO)[C@@H](O)[C@H]2O)n1` [RIBAVIRIN]: the Virus rating with Vero [11] is given as 1.3; in the assay on Vero [12] it was 0.6; with Vero [14], 0.6; in assay [15] it was 1.2; in assay [16] it was 1.6; in assay [17], 1.2. Moreover, the Virus rating in [18] was determined as 1.1; in the assay with Vero [19], 0.8; in the assay with Vero [20], 1.2; in [21], 1.4. The ILS (commonly how much longer treated animals lived than controls) in the assay on Rift Valley fever virus [13] came to 70%.
In the case of `OC[C@H]1O[C@@H](n2cnc3c(Cl)ncnc32)[C@H](O)[C@@H]1O`, the Virus rating in the assay with Vero [12] worked out at 0.9; in assay [22] it was 0.6; in [23], 0.3; in assay [24], 1.3; in assay [25] it was 1; in the assay with Vero [26], 0.4. For the same compound, the Virus rating turned out to be 0.8 in assay [27], 1.5 with Vero [20] and 0.5 in the assay on Vero [28].
As for `NC(=S)c1ncnc2c1ncn2C1O[C@H](CO)[C@@H](O)[C@H]1O` (stereo partly drawn), the Virus rating in the assay on Vero [29] was 1.1; in [30], 0.7; in assay [31], 1.3; in assay [32] it was 0.4; in the assay on Vero [33], 0.5; in [34], 1.1. Also, the values for the Virus rating (in the assay with Vero [35]; in assay [36]; with Vero [37]) were 1, 1.2 and 0.8, respectively.
On to `Nc1ncnc2c(N[C@@H]3O[C@H](CO)[C@@H](O)[C@@H]3O)ncnc12`, for which the Virus rating in assay [3] was 1.5; in assay [38], 1.3; in assay [5] it was 1.6; in the assay on Vero [29], 0.8; in the assay on Vero [33], 0.6; in the assay with Vero [35] it was 0.6. Also, the Virus rating in the assay on Vero [39] was 1.4; in assay [40], 1; in the assay with Vero [41], 0.7; in [10], 1.5.
With `NC(=O)c1ncnc2c1ncn2C1O[C@H](CO)[C@@H](O)[C@H]1O` (stereo partly drawn), the Virus rating is recorded as 1.2 in assay [3]; 0 with Vero [11]; 0.6 in [5]; 1.1 in assay [6]; 0.6 in the assay on Vero [12]; 0.9 in assay [7]. For the same compound, the Virus rating in the assay on Vero [26] worked out at 0.4; in the assay on Vero [20] it was 1.5; in the assay on Vero [28], 0; in assay [10] it was 1.4. Moreover, the results for the Inhibition with Rift Valley fever virus [42], in the assay on Vero [44] and in the assay with Vero [45] were 90%, 99% and 90%, respectively. The ILS with Rift Valley fever virus [43] came out at 55%.
